Compound activity (PubChem)
STEP block = blocks human striatal-enriched tyrosine phosphatase; P54829; recombinant STEP, OMFP fluorogenic substrate, fluorescence; inhibition, % at 20 µM; 360,000 tested, 0.25% active;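 active = inhibition at 20 µM, scaled per plate between control wells, above about 37%, limit read from the data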;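 also: 0% = DMSO with enzyme and substrate and 100% = substrate only without enzyme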
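System: STEP (striatal-enriched tyrosine phosphatase) enzyme, cell-free; medium: Bis-Tris pH 6.0 buffer with DTT, detergent; dosing: 20 µM, 1% DMSO; times: reaction 20 min, ambient temperature; detection: fluorescence, 480/540 nm; read-out basis: normalized % inhibition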
LMPTP block = blocks human LMPTP phosphatase; inhibition, % at 20 µM; recombinant LMPTP-A, OMFP fluorogenic substrate, fluorescence intensity; AID 651560; 360,000 tested, 0.22% active; P24666;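 active = compounds that cut the enzyme signal by at least half of the control window in the single-dose screen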;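 also: plate controls were DMSO wells with enzyme plus substrate for no effect and substrate without enzyme for full effect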
Target sequence (P24666 whole entry, looked up): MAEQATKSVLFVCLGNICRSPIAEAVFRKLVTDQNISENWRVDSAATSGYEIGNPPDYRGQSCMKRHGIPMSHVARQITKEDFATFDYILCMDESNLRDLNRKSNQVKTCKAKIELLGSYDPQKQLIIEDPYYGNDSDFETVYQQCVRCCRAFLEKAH
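Test system: LMPTP-A, protein tyrosine phosphatase of low molecular weight; Input: 0.625 nM enzyme; Incubation: 50 min dark incubation at room temperature; Signal: endpoint fluorescence intensity from OMFP dephosphorylation; Read-out basis: % inhibition versus control wells.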
DSG3 Ab inh = inhibitors of pemphigus antibody binding to human desmoglein-3. 310,000 tested, 0.48% active. P32926. binding (percent of control), % at 10 µM. DSG3-coupled beads, scFv-anti-DSG3-GFP binding, flow cytometry; stronger effect = lower value;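 active = binding more than 3 SD below its plate's average and above zero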;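 also: hits lower antibody fragment binding to DSG3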
SUMO1-SIM PPI = alters human SUMO1 binding to SIM partners. AID 602429. SUMO1 binding to a labelled peptide, TR-FRET, 1 h. 360,000 tested, 0.33% active. P63165. inhibition, % at 20 µM; in the data active = inhibition above about 37%
Target sequence (P63165 whole entry, looked up): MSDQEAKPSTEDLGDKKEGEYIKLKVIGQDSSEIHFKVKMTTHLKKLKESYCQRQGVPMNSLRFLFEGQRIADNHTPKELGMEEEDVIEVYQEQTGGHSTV
Scp1 inh = Scp-1 (human) phosphatase inhibition. Recombinant Scp1, phosphopeptide, malachite green phosphate absorbance. Q9GZU7. 340,000 tested, 0.88% active. AID 493091. inhibition, % at 20 µM;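 active = inhibition above about 50% at 20 µM, limit read from the data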;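 also: plate controls were DMSO wells with enzyme for no effect and wells lacking enzyme for full effect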
Target sequence (Q9GZU7 76-261 limits assumed): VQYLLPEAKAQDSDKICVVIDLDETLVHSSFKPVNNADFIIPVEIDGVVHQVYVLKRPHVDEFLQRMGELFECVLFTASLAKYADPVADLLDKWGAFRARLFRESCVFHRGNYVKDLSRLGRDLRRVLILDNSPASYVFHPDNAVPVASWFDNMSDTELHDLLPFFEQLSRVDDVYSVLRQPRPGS
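assay system = SCP-1 phosphatase catalytic domain, residues 76-261 | buffer or medium = 50 mM Tris acetate pH 5.5, 0.005% Tween-20, 10 mM MgCl2 | incubation = enzyme reaction 45 min at room temperature, colour 5 min, stabilisation 30 min | signal = Phosphate-binding colour reagent, absorbance read at 630 nm | measure = % inhibition at 20 µM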
* hit, by the source's call; u = inconclusive; x = no result given. An excerpt weighted towards active compounds, which were near 1.7% of everything screened.

SMILES | STEP block | LMPTP block | DSG3 Ab inh | SUMO1-SIM PPI | Scp1 inh
COC(=O)C[C@@H]1CC[C@@H](NC(C)=O)[C@@H](CO)O1 | x | -3 | x | -8 | x
Cc1ccc(NC(=O)NNC(=O)C2CCN(Cc3ccc(F)cc3Cl)CC2)cc1 | -2 | -1 | 50* | -2 | 1
CCNC(=O)CP(=O)(c1ccccc1)c1ccccc1 | 2 | -1 | 73* | -1 | -1
COc1ccc(-n2c(COc3ccccc3)n[nH]c2=S)cc1 | 2 | -2 | 111 | 4 | 1
Cc1cc2c(OCC(O)CN3CCCC3)cccc2[nH]1 (stereo not given) | 3 | 6 | 112 | -5 | -7
CCC(C)NC(=O)CSc1nc2cc3c(cc2c(=O)n1Cc1ccco1)OCO3 (stereo not given) | -1 | -1 | 77 | 42* | -5
Cc1ccc(C2=NNC(=O)C(c3c[nH]c4ccccc34)C2)cc1 (stereo not given) | 2 | 1 | 101 | 55* | -11
CCCNC(=O)c1ccccc1NC(=O)CN(c1ccccc1)S(=O)(=O)N(C)C | 1 | 0 | 102 | 0 | -4
COc1ccc(Nc2c(C3CC3)nc3nc(C)cc(C)n23)cc1 | x | 0 | x | 6 | x
COC(=O)C1=CN(c2ccc(N3CCOCC3)cc2)C(N)=C(C#N)C1c1cccc(F)c1 (stereo not given) | x | 0 | x | -52 | x
C/C(=C\C(=O)OCC(=O)NCc1ccccc1)C(=O)OCC(=O)NCc1ccccc1 | 0 | -1 | 76* | -6 | -3
Cc1cccc(N2C(=O)/C(=C/c3cccnc3)SC2=S)c1 | 3 | 2 | 104 | -20 | -3
COc1ccc(NS(=O)(=O)c2cccs2)cc1S(=O)(=O)N1CCCCC1 | 1 | 0 | 103 | 0 | -8
C[C@H](CO)N1C[C@H](C)[C@@H](CN(C)C)OCc2cnnn2CCCC1=O | -1 | -3 | 103 | 0 | x
COc1ccc(C(=O)Nc2ccc3oc(-c4cccnc4)nc3c2)cc1OC | -2 | 2 | 104 | 3 | -1
O=C1NC[C@@H](CCCCN2C[C@H](Cc3ccc(O)cc3)N(CCc3ccc(O)cc3)C(=O)C2=O)N(CCc2ccccc2)C1=O | x | 2 | x | 10 | x
CC(C)C(N)c1csc(NC(=O)Nc2ccc(OC(F)(F)F)cc2)n1 (stereo not given) | 0 | -3 | x | -10 | x
Cc1ccc([N+](=O)[O-])cc1N=Nc1c(-c2ccc([N+](=O)[O-])cc2)[nH]n(C(N)=S)c1=O | 9 | 27 | 103 | 18 | 63*
Cc1ccc(NC(=O)COC(=O)C(NS(=O)(=O)c2ccc(Cl)cc2)C(C)O)cc1C (stereo not given) | -1 | 0 | 97 | 3 | -10
Cc1cc(CCNC=O)c(C)c2c1oc1ccccc12 | 1 | 1 | 97 | 2 | -10
OCC[C@@H]1C[C@@H](O)[C@H](O)[C@]2(CCCO2)O1 | -1 | 1 | 103 | 1 | -10
Cc1cc(O)c(C=O)c2c1C(=O)Oc1c(CO)c(O)c3c(c1O2)C(O)OC3=O (stereo not given) | 46* | 57* | x | 103* | 77*
Oc1ccc(Cl)cc1N=Nc1ccccc1 | 1 | 2 | 114 | -11 | -9
C/C(=N\NC(=O)c1cc(O)ccc1O)c1cccc(NC(=O)c2ccc(Cl)cc2)c1 | 12 | 44 | x | 44* | 49
N#CC1=C2SCN(Cc3ccccc3)CN2C(=O)CC1c1cccs1 (stereo not given) | 48* | 6 | 106 | 3 | -1
SMILES | STEP block | LMPTP block | DSG3 Ab inh | SUMO1-SIM PPI | Scp1 inh
O=C(O)c1cccc(NC(=S)NC(=O)c2ccc(-c3ccccc3)cc2)c1 | 0 | 1 | 101 | 1 | -3
COC(=O)CCCC1=CC2=C(c3ccccc3)C(=O)C(C)(OC(=O)C3CCCC3)C(=O)C2=CN1CCc1c[nH]c2ccccc12 (stereo not given) | 2 | 5 | 103 | -15 | -3
O=C(N/N=C/c1ccncc1)c1sc2ccccc2c1Cl | -1 | -1 | -1.9* | -21 | 2
CCC[n+]1c2ccccc2cc2ccccc21 | 0 | 1 | 90 | -10 | 55*
Cc1cc(-c2ccco2)c(C#N)c2nc3ccccc3n12 | 25 | 73* | 132 | 30 | 66*
COc1ccccc1-c1sc2cc3c(cc2c1-c1ccc2c(c1)OCO2)OCO3 | -3 | 2 | u | -6 | 68*
CC(C)C[C@@H](CNCC(=O)[C@H](Cc1ccccc1)NC(=O)c1[nH]cnc1C(=O)N[C@H](CN)CC(C)C)NC(=O)c1nc[nH]c1C(=O)N[C@@H](CC(=O)O)C(=O)O | 0 | -2 | 117 | 47* | 13
C/C=C\C=C/C(=O)Nc1cccc(C2=NOC3(C2)C[C@@H](C(N)=O)N(C(=O)[C@H]2CCC(=O)N2)C3)c1 (stereo not given in full) | 2 | -2 | 103 | -5 | 0
N#CCc1ccc(NC(=O)/C=C/c2ccc([N+](=O)[O-])o2)cc1 | 3 | 5 | x | -22 | 40
CC(=O)c1sc(Nc2nc3cc4c(cc3s2)OCO4)nc1C | 2 | 4 | 109 | 40* | -3
CCOC(=O)c1ccc(S(=O)(=O)NCC(C)(C)N2CCOCC2)cc1 | 4 | -3 | 77* | 0 | -2
O=C(N=Nc1c(O)[nH]c2ccc(F)cc12)c1ccc(NS(=O)(=O)c2cccs2)cc1 | 2 | 53* | 83 | -4 | -10
COc1ccc(S(=O)(=O)N2CCN(CC(=O)Nc3ccccc3OC)CC2)cc1 | -1 | 0 | 75* | 3 | 4
N#CCn1c2ccccc2c2nc3ccccc3nc21 | -1 | 0 | 97 | -8 | -5
O=C(CCC(=O)c1ccccc1)Nc1ccccc1 | -2 | -2 | 80* | 5 | 2
O=C(OCC(=O)N1CCN(C(=O)c2ccco2)CC1)c1cc(-c2ccc(Cl)c(Cl)c2Cl)nc2ccccc12 | 2 | 3 | 82 | 64* | -7
c1ccc(Cn2cc(-c3ccccc3)cn2)cc1 | 1 | 0 | 108 | 2 | 0
CCS(=O)(=O)C1=NN2C(=N)/C(=C\c3ccc(SCc4ccco4)o3)C(=O)N=C2S1 | 14 | 42 | 103 | 50* | 77*
COCCCn1c(=O)c2ccccc2n(CC(=O)NCCC2=CCCCC2)c1=O | 1 | -2 | 107 | 4 | -5
COc1ccc2nc(NC(=O)CSc3nnnn3C)sc2c1 | -1 | 1 | -8.1* | 5 | 3
O=C1[C@H]2[C@@H](c3ccccc3)N[C@]3(CCCN(Cc4ccc(Cl)cc4)C3=O)[C@H]2C(=O)N1Cc1ccccc1 | -2 | -2 | 102 | 5 | x
COc1cccc(/C=N/N(C)C2=NS(=O)(=O)c3ccccc32)c1O | -2 | 0 | 80* | 15 | -4
Cc1cc(C)c2c(=O)[nH]c(SCC(=O)NCc3ccccc3)nc2n1 | -3 | -3 | 105 | 0 | -8
CCOc1ccccc1NC(=O)C(=O)N/N=C/c1ccc([N+](=O)[O-])cc1 | 0 | 0 | 93* | -5 | -1
CC1(C)CC(N2CCN(Cc3ccccc3)CC2)=CC(=[N+]2CCCCC2)C1 | 1 | 2 | 90 | 1 | 106*
